High-throughput results (PubChem BioAssay)
OX1R antag-1 – blocks the human orexin 1 receptor; O43613; OX1R-expressing cells, FRET antagonist read-out; inhibition, % at 6.6 µM; 330,000 tested, 1.8% active; AID 485270; in the data active = inhibition mostly above about 38%, no sharp cut-off; inactive = mostly below about 40%
TAAR1 agonist – agonists of human TAAR1; CHO RD-HGA16 TAAR1, Fluo-8 calcium fluorescence; vehicle wells 0%, saturating PEA agonist 100%; activation, % at 3 µM; 360,000 tested, 0.99% active;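 active = activation above the mean activation of all test compounds in the run plus 3 SD, cut at about 38% in these data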
Target sequence (Q96RJ0 whole entry, looked up): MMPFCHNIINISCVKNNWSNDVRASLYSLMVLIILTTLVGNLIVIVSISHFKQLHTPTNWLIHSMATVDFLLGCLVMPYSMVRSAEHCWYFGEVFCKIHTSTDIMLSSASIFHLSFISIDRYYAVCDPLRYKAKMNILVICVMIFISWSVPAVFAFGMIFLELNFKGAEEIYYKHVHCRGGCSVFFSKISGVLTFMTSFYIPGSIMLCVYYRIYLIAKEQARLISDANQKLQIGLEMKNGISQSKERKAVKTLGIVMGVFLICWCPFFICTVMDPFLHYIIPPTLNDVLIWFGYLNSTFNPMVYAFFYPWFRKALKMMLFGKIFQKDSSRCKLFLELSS
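Test system: RD-HGA16 (CHO) cells co-expressing Gα16 and hTAAR1; dosing: one-point dosing at 3 µM (nominal); timing: 17-24 h seeding, 75 min 37 °C dye, 30 min RT; signal: kinetic Fluo-8 calcium fluorescence; read-out basis: % activation relative to PEA EC100 response; controls: DMSO and PEA EC100; replicates: n 1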
CHO parental Ca – counter-screen: ATP calcium response change in parental CHO cells; parental CHO-K1, ATP-induced calcium, Fluo-8 fluorescence; inhibition, % at 5.6 µM; 330,000 tested, 0.63% active;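 active = inhibition above that plate's mean sample inhibition plus 3 SD, cut at about 26% in these data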
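material = parental CHO cells | also added = ATP as calcium-mobilizing challenge | dosing = single point at 5.6 µM | detection = intracellular calcium via Fluo-8 no-wash fluorescent dye | read-out = % inhibition | benchmarks = low control ATP plus DMSO, high control DMSO only | repeats = one well per compound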
TAAR1 antag – antagonists of human TAAR1; Q96RJ0; CHO RD-HGA16 TAAR1, Fluo-8 calcium fluorescence, antagonist; inhibition, % at 3 µM; 360,000 tested, 1.5% active;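 active = inhibition above a per-plate cutoff, the mean inhibition of test compounds on that plate plus 3 SD, cut at about 49% in these data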
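System: RD-HGA16 CHO cells with stable hTAAR1 and Gα16 | Probe or stimulus: EC80 β-phenethylamine stimulus | Dosing: 3 µM, single point | Times: Dye loading 75 min at 37 °C, then 30 min room temperature | Measured by: Fluo-8 calcium-sensitive fluorescence | Read-out basis: % inhibition of agonist calcium response | Replicates: n of 1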
OX1R antag-2 – human HCRTR1 antagonism. O43613. 330,000 tested, 0.43% active. CHO/OX1R cells, Fluo-8 calcium fluorescence, orexin A. AID 434989. inhibition, % at 5 µM;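 active = inhibition above its plate's threshold, mean inhibition of all tested compounds on the plate plus 3 SD, cut at about 37% in these data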
Each line names hits and unclear results; the compound was inactive in the other large screens. Only some compounds are listed: those with a hit (about 4% of all), similar ones and a draw of the others.

CCCN1C(=O)C(=O)c2cc(Cl)ccc21	OX1R antag-1 49
COC(=O)C1=C[C@@H](C(=O)OC)C2C3=C(C(=O)C24CCCCC4)[C@H](C)n2c(=O)n(-c4ccccc4)c(=O)n2[C@@H]3C1 (stereo partly drawn)	TAAR1 antag 52
Cc1cc(NC(=O)c2ccc(COc3ccccc3Cl)o2)no1	CHO parental Ca 53
CCOC(=O)/C(C#N)=C/c1c[nH]c2ccccc12	OX1R antag-1 51
COc1ccc(N(CC(=O)NCC(C)C)S(=O)(=O)c2ccccc2)cc1	none
CCOC(=O)N1CCN(c2nc(-c3cccs3)nc3ccccc23)CC1	OX1R antag-1 74
O=C1CC(C(=O)N2CCN(c3ccccc3)CC2)CN1Cc1ccccc1 (stereo not drawn)	none
O=C1c2ccccc2S(=O)(=O)c2cc(N3CCOCC3)ccc21	OX1R antag-1 56
CCOc1ccccc1C(=O)Nc1cc(C(=O)NCC(C)C)ccc1Cl	OX1R antag-1 48 (no result: TAAR1 agonist, TAAR1 antag)
O=C(O)CCCCCNS(=O)(=O)c1cccc2nsnc12	none
CC(=O)Nc1cc(-c2ccoc2)cn2c(-c3ccccc3)cnc12	none (no result: OX1R antag-1, CHO parental Ca, OX1R antag-2)
COc1ccc(CCNC(=O)COc2ccc(S(=O)(=O)NC(C)C)cc2Cl)cc1OC	OX1R antag-1 47 (no result: TAAR1 agonist, TAAR1 antag)
CCN(CC)C(=O)C1=C(C)N(CCCN2CCCC2=O)C(=O)C(CC(=O)NCc2cccc3ccccc23)C1 (stereo not drawn)	none (no result: OX1R antag-1, CHO parental Ca, OX1R antag-2)
NCCCCC(N)c1cn([C@@H](CCC(=O)O)C(=O)N2CCNCC2)nn1 (stereo partly drawn)	none
C=CCCC1CN(Cc2ccc(OC)cc2)S(=O)(=O)c2c(cccc2Sc2ccc(OC)c(OC)c2)O1 (stereo not drawn)	none (no result: OX1R antag-1, CHO parental Ca, OX1R antag-2)
CC(=O)Nc1ccc(NC(=O)Nc2ccc3c(c2)N(C)C(=O)CS3)cc1	none
O=C(CNC(=O)c1ccccc1)N/N=C/c1ccccc1Cl	none
Cc1cc(=O)oc2cc(OC(=O)c3cncc(Br)c3)ccc12	none
CC(=O)N1CSCC1C(=O)NNS(=O)(=O)c1cccc(C(F)(F)F)c1 (stereo not drawn)	none
CC(C)N1CCC(NC(=O)Nc2ccc3c(c2)OCO3)CC1	none
CCCN1CCCCC(NC(=O)c2ccccc2OC)C1=O (stereo not drawn)	none (no result: OX1R antag-1, CHO parental Ca, OX1R antag-2)
Cc1nc2nc(C)n(CCN3CCOCC3)c(=O)c2c(-c2cccc([N+](=O)[O-])c2)c1C(=O)CCCCCCCCCCN1CCC(c2ccccc2)(c2ccccc2)CC1	TAAR1 antag 49 (no result: OX1R antag-1, CHO parental Ca, OX1R antag-2)
C=CC[C@@H](Cc1ccc(F)cc1)C(=O)OC[C@H]1CCCN1C(=O)[C@H](CC=C)CC(=O)N[C@H](CO)Cc1ccccc1	TAAR1 antag 50
O=C(Nc1ccccc1)N1c2ccccc2SC1c1ccco1 (stereo not drawn)	none (no result: OX1R antag-1, CHO parental Ca, OX1R antag-2)
Cc1cccc(-c2cc3nc(C)cc(C)n3n2)c1	OX1R antag-1 65
COc1ccc(C(=O)Nc2cccc3c2CCCC3)c(OC)c1	OX1R antag-1 57
CC(C)CC(=O)Nc1c(C(=O)N2CCN(Cc3ccccc3)CC2)oc2ccccc12	none
CC(C)(C)CC(C)(C)NCC(O)COc1c(F)cc(Br)cc1F (stereo not drawn)	TAAR1 agonist 47
O=C(CC[C@H]1O[C@@H](n2ccc(=O)[nH]c2=O)[C@H](O)[C@@H]1O)NCC(c1ccccc1)c1ccccc1	none (no result: OX1R antag-1, CHO parental Ca, OX1R antag-2)
Cc1cc(NC(=O)COC(=O)c2cc([N+](=O)[O-])ccc2N2CCOCC2)ccc1Br	OX1R antag-1 37
CC(C)=CCc1c(-c2ccc(O)cc2O)oc2cc3c(c(O)c2c1=O)C=CC(C)(C)O3	none (no result: TAAR1 agonist, TAAR1 antag)
O=S(=O)(c1ccccc1F)N1CCN(c2nc(-c3cccnc3)nc3ccccc23)CC1	TAAR1 antag 57
O=C(CN1C(=O)C2CCCCC2C1=O)Nc1cc(C(F)(F)F)ccc1N1CCCC1 (stereo not drawn)	none
C(=N\Nc1nc2ccccc2s1)/c1cccs1	none
O=C1NC[C@H](CCCCN2C[C@H](Cc3ccc(O)cc3)N(CCc3ccc(O)cc3)C(=O)C2=O)N(Cc2ccccc2)C1=O	TAAR1 agonist 43.3 (no result: OX1R antag-1, CHO parental Ca, OX1R antag-2)
S=C(NCc1ccncc1)Nc1cccc(Cl)c1	none
N#Cc1c(-c2ccccc2)cc(-c2ccccc2)nc1SCCC(=O)O	OX1R antag-1 74
COc1ccc(N=C2Sc3ccccc3[C@@H]3C[C@H]4[C@H](CON4C)CN23)c(OC)c1	none (no result: OX1R antag-1, CHO parental Ca, OX1R antag-2)
Nc1cccc(-c2cn(-c3cc4cc(C#CC5(O)CCCCC5)ccc4oc3=O)nn2)c1	TAAR1 antag 58
O=C(N/N=C/c1cccc(OC2CSC2)c1)c1ccccc1O	OX1R antag-1 71.5
CCN(CC)C(=O)CN1C(=O)c2cccc3cccc(c23)C1=O	OX1R antag-1 69.0
CC(C)C[C@@H]1COc2cc(F)ccc2S(=O)(=O)N1	none (no result: OX1R antag-1, CHO parental Ca, OX1R antag-2)
COc1cc(OC)c(OC)cc1/C=C1\CC(C)C/C(=C\c2cc(OC)c(OC)cc2OC)C1=O (stereo not drawn)	TAAR1 antag 51.3
Cc1cc(C)nc(SCCn2c(N3CCOCC3)nc3c2c(=O)[nH]c(=O)n3C)n1	none
Cc1ccc(NS(=O)(=O)c2ccc(C3CCCCC3)cc2)cc1	CHO parental Ca 42.1, TAAR1 antag 59.1, OX1R antag-2 56.3
Cc1sc2ncnc(NCC(O)c3ccccc3)c2c1C (stereo not drawn)	CHO parental Ca 43.2
Cc1nnsc1NC(=O)OCc1ccccc1Cl	TAAR1 agonist 41.0
O=C(CNC(=O)c1[nH]cnc1C(=O)N[C@@H](Cc1ccccc1)C(=O)OCc1ccccc1)OCc1ccccc1	TAAR1 antag 64
CCOc1ccc(-c2nc(-c3cccs3)c(CC(=O)O)s2)cc1OC	OX1R antag-1 38.1
O=C(Cc1ccccc1)NCC(=O)N/N=C/c1ccc([N+](=O)[O-])s1	OX1R antag-1 52
CCc1sc(NC(C)=O)nc1-c1ccccc1	none
COc1ccc(N2CCN(C(=O)COC(=O)c3oc4ccccc4c3C)CC2)cc1	TAAR1 antag 51
CC(=O)NC12CC3CC(C1)CC(C(=O)N1CCN(S(=O)(=O)c4cccc(C(F)(F)F)c4)CC1)(C3)C2	none
COc1ccccc1CNC(=O)CSc1ccc(-c2cccs2)nn1	OX1R antag-1 59
COC(=O)C1=C[C@@H](C(=O)OC)C2C3=C(C(=O)C24CCCCC4)[C@H](C)n2c(=O)n(C)c(=O)n2[C@@H]3C1 (stereo partly drawn)	none
Cc1ccccc1-c1cc(C(=O)Nc2sc(C)c(C)c2C(N)=O)c2ccccc2n1	TAAR1 antag 50
COc1ccc(O)c(/C=N/Nc2nc(C)cc(-c3ccccc3)n2)c1	none
C=CC[n+]1c(/C=C/c2ccc(OC(C)=O)c(OC)c2)ccc2ccccc21	OX1R antag-1 48
